# Results from different studies.
# Protocols differ between the studies behind these lines.
# Target: NT-3 growth factor receptor (NTRK3, Homo sapiens, UniProt Q16288)
Compound,effect on,mode,technique,concentration,endpoint,result
COc1cc(Cl)c(C(=O)N[C@@H](CN[C@H]2CC[C@@H](N)CC2)Cc2ccc(C#N)cc2)cc1-c1ccc(CN[C@H](C)c2ccc(C)cc2)o1,enzyme activity,inhibitor,,1 µM,remaining activity,96%
O=C(Nc1cccc(F)c1)Nc1cccc(C(=O)Nc2ccc3[nH]ncc3c2)c1,enzyme activity,inhibitor,FRET,1 µM,inhibition,17%
COc1cc2c(Nc3ccc(Br)cc3F)ncnc2cc1OCC1CCN(C)CC1,cell-free assay,,,0.5 µM,remaining signal,72.2%
Cc1c(NC(=O)c2cc(C(N)=O)nc3cc(F)ccc23)c(C(F)(F)F)nn1Cc1ccc(C(C)(C)C)cc1,cell-free assay,,competition with immobilised ligand,1 µM,remaining binding,100%
N#CCCc1ccc2c(c1)-c1[nH]c3ccc([N+](=O)[O-])cc3c1CC(=O)N2,cell-free assay,,,0.5 µM,remaining signal,61.2%
Cc1ccc(C(=O)Nc2ccc(CN3CCN(C)CC3)c(C(F)(F)F)c2)cc1C#Cc1cnc2cccnn12,cell-free assay,,,23.5 nM,remaining signal,26%
O=C(Nc1ccc2[nH]ncc2c1)c1cccc(NC(=S)Nc2ccc(F)cc2F)c1,enzyme activity,inhibitor,FRET,1 µM,inhibition,12.5%
Cc1c(C(=O)O)cc(-c2ccc(C3CCNCC3)cc2)c2ccc(-c3ccc(C(F)(F)F)cc3)cc12,cell-free assay,,competition with immobilised ligand,1 µM,remaining binding,100%
CC(C)(C)c1nc(-c2cccc(NS(=O)(=O)c3c(F)cccc3F)c2F)c(-c2ccnc(N)n2)s1,enzyme activity,inhibitor,radiometric,1 µM,remaining activity,93%
O=C(Nc1cnn2ccc(N3CCC[C@@H]3c3cc(F)ccc3F)nc12)N1CC[C@H](O)C1,enzyme activity,inhibitor,FRET,1 µM,inhibition,100%
CS(=O)(=O)NCC[C@H](NC(=O)c1cncc2c1cnn2-c1ccc(F)cc1)c1ccnc(S(C)(=O)=O)c1,cell-free assay,,competition with immobilised ligand,1 µM,remaining binding,100%
CN1CCN(c2ccc(C(=O)Nc3n[nH]c4ccc(Cc5cc(F)cc(F)c5)cc34)c(NC3CCOCC3)c2)CC1,enzyme activity,inhibitor,FRET,1 µM,inhibition,99.8%
Cc1c[nH]c2nccc(Oc3c(F)cc(Nc4cc(Cl)nc(N)n4)cc3F)c12,cell-free assay,,competition with immobilised ligand,0.1 µM,remaining binding,86%
O=C(Nc1cnn(-c2csc(C(=O)NC3COC3)c2)c1)Nc1ccccc1Cl,enzyme activity,inhibitor,,5 µM,remaining activity,64.3%
NS(=O)(=O)c1cc(NC(=O)Cc2ccccc2)ccc1Oc1cccc(Cl)c1,cell-free assay,,competition with immobilised ligand,1 µM,remaining binding,87%
Cc1ccc(Nc2nccc(N(C)c3ccc4c(C)n(C)nc4c3)n2)cc1S(N)(=O)=O,cell-free assay,,,0.5 µM,remaining signal,87.8%
O=C(Nc1ccc(F)cc1)Nc1cccc(C(=O)Nc2ccc3[nH]ncc3c2)c1,enzyme activity,inhibitor,FRET,1 µM,inhibition,13%
Clc1ccc(Nc2nnc(Cc3ccncc3)c3ccccc23)cc1,cell-free assay,,,0.5 µM,remaining signal,92.7%
O=C(Nc1ccccc1)Nc1cccc(C(=O)Nc2ccc3[nH]ncc3c2)c1,enzyme activity,inhibitor,FRET,1 µM,inhibition,12.7%
N#CC1(c2ccccn2)CCN(Cc2cc(C(=O)N3CCCC3)c(=O)n3ccccc23)CC1,cell-free assay,,competition with immobilised ligand,1 µM,remaining binding,100%
Cc1sc(C(=O)NC2COC2)cc1-n1cc(NC(=O)Nc2c(F)cccc2Cl)cn1,enzyme activity,inhibitor,,10 µM,remaining activity,86%
CN(C)C(=O)Cn1cc(-c2nc([C@@](C)(c3ccc(-c4cnc(N)nc4)cc3)C3CC3)no2)cn1,cell-free assay,,competition with immobilised ligand,1 µM,remaining binding,92%
O=C(Nc1cccc(C(=O)Nc2ccc3[nH]ncc3c2)c1)Nc1ccccc1C(F)(F)F,enzyme activity,inhibitor,FRET,1 µM,inhibition,23.7%
O=C(O)[C@H]1[C@H](Cn2nnc3ccccc3c2=O)CC[C@@H]1C(=O)c1ccc(OCCC2CCOCC2)cc1,cell-free assay,,competition with immobilised ligand,1 µM,remaining binding,82%
Cc1cnc(NC2CCOCC2)nc1-n1cnc(C(=O)NC(CN)c2cc(F)cc(Cl)c2)c1 (stereo not shown),enzyme activity,inhibitor,radiometric,1 µM,remaining activity,93%
